Usually Kd stands for the equilibrium constant for the complex coming apart. A high value points to weaker binding. Broadly, the Ki is a measure of affinity in units of concentration, obtained from inhibition or displacement. A higher Ki goes with a looser hold on the target. As a reminder, the EC50 is the midpoint of the concentration-response curve. Low values mean a more potent agent, high ones a less potent agent.

Experiment [1] addresses Cannabinoid receptor (Homo sapiens) (UniProt P34972+P21554). The experiment in a line: Ratio of binding affinities in cannabinoid CB1 receptor against cannabinoid CB2 receptor. The class given is protein assay. In a few lines:
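Ratio of Ki values. CB1 Ki from displacement of 1 nM [3H]CP-55,940 in whole-brain P2 membranes. CB2 Ki from the same radioligand on CHO cells expressing cloned human CB2. Both Ki values from […].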

The subject of experiment [2] is Mus musculus. The experiment in a line: Rectal temperature in the mouse model, following intravenous administration of the compound(60 mg/kg), in the tail vein. The class given is functional. In a few lines:
(§1)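 Mice dosed by tail-vein iv injection in 1:1:18 emulphor:ethanol:saline, 0.1 mL/10 g body weight. Tetrad scored for spontaneous activity, tail-flick antinociception, rectal temperature and ring immobility. Values reported as ED50 ± SE from ALLFIT analysis, or as percent effect (temperature change for RT) at the stated dose (mg/kg).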

Experiment [3] is filed under the species Mus musculus. As to the kind of experiment: Dissociation constant of SR-141716A determined in the presence using mouse vas deferens. It counts as functional. The procedure, abridged:
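Mouse isolated vas deferens, electrically evoked contractions; agonist concentration–response curves run with SR-141716A at 31.62 nM or with Tween 80 vehicle. Kd from (x−1)=B/Kd, where x is the dose ratio. Dose ratios and 95% confidence limits by symmetrical (2+2) dose parallel line assay, using agonist concentration pairs on the steepest part of each curve.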

In another experiment the target is Cannabinoid receptor 1 (Rattus norvegicus, UniProt P20272). The experiment in a line: Binding affinity for cannabinoid receptor 1.
Cannabinoid receptor 1, sequence (P20272 whole entry): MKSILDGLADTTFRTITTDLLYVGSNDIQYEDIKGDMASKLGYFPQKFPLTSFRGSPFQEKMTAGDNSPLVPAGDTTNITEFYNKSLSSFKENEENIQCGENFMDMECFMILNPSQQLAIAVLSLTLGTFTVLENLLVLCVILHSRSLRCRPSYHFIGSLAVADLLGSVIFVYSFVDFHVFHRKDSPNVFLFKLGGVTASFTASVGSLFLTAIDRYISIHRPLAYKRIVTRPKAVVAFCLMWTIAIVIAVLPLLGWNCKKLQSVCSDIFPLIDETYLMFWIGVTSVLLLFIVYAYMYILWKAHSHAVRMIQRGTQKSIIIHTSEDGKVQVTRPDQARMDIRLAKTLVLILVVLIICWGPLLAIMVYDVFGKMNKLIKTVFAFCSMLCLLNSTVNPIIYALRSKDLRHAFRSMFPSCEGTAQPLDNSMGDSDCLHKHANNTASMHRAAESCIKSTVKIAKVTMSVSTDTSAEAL
The species entered for experiment [4] is Mus musculus. As to the kind of experiment: Inhibition of electrically-evoked contractions of mouse vas deferens. It counts as functional. In a few lines: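 Mouse isolated vas deferens; response is drug-induced inhibition of electrically evoked contractions. Drugs mixed with 2 parts Tween 80 by weight and dispersed in 0.9% saline. EC50 with 95% confidence limits from nonlinear regression of log concentration–response curves.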

Experiment [5] deals with Mus musculus. As to the kind of experiment: Rectal temperature in the mouse model, following intravenous administration (30 mg/kg), in the tail vein. The class given is functional. In a few lines: as §1
The test system of experiment [6] is Mus musculus. As to the kind of experiment: Rectal temperature in the mouse model, following intravenous administration of the compound, in the tail vein.at the dose (100 mg/kg). The class given is functional. The procedure, abridged: as §1

Cannabinoid receptor (Homo sapiens), sequence (P21554 whole entry, looked up): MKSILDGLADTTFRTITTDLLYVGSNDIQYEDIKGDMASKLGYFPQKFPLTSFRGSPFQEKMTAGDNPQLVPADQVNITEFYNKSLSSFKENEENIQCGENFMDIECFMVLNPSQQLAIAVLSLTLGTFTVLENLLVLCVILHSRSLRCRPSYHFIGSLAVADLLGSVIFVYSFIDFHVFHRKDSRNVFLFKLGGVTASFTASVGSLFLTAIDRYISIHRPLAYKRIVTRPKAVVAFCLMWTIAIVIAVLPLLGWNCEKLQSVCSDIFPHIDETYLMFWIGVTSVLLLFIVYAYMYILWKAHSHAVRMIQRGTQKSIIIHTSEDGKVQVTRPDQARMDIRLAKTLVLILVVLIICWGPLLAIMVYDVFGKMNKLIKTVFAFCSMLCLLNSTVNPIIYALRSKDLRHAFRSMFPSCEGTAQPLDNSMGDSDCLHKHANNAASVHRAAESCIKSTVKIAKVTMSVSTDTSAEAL
Cannabinoid receptor (Homo sapiens), sequence (P34972 whole entry, looked up): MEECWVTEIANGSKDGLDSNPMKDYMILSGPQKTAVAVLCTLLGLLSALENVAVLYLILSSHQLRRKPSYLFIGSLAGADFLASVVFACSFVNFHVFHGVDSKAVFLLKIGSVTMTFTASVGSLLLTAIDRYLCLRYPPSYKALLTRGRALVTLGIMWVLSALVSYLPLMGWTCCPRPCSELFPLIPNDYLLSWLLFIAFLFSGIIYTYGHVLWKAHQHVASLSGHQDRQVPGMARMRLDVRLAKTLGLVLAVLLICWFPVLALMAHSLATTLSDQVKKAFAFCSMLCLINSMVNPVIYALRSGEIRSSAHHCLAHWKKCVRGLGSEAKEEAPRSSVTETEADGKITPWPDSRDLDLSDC

In the case of `CCCCCc1cc2c(c3c1CCCO3)C1CC(=O)CC[C@H]1C(C)(C)O2` (stereo partly drawn), the Ratio in experiment [1] was determined as 3.9. Moreover, the Temperature in the experiment with Mus musculus [2] is -2.9 °C. In the experiment listed under Mus musculus [3], this molecule had a Kd of 1.72 nM. At Cannabinoid receptor 1, this molecule showed a Ki of 90 nM. The same molecule displayed an EC50 in the experiment filed under Mus musculus [4] of 7.23 nM.

Consider `CCCCCc1cc2c(c3c1CCCO3)C1C[C@@H](O)CC[C@H]1C(C)(C)O2` (stereo partly drawn), for which, in the experiment listed under Mus musculus [3], the Kd amounted to 1.67 nM. Further, in the experiment listed under Mus musculus [4], the midpoint of the response, the EC50, lay at 83.5 nM.

Molecule `CCCCCc1cc2c(c3c1CCCO3)C1C[C@H](O)CC[C@H]1C(C)(C)O2` (stereo partly drawn) showed a Kd in the experiment filed under Mus musculus [3] of 1.67 nM. In the experiment listed under Mus musculus [4], this molecule gave an EC50 of 8.35 nM.

`C=C1CC[C@@H]2C(C1)c1c(cc(CCCCC)c3c1OCCC3)OC2(C)C` (stereo partly drawn): the Ratio in experiment [1] came to 4.4. Binding in the experiment listed under Mus musculus [3] was put at a Kd of 2.49 nM. Moreover, in the experiment on Mus musculus [5], the Temperature was -3.6 °C. In addition, the midpoint of the response in the experiment filed under Mus musculus [4], the EC50, lay at 28.6 nM.

For `CCCCCc1cc2c(c3c1CCCO3)C1CC=CC[C@H]1C(C)(C)O2` (stereo partly drawn), the Ratio in experiment [1] came to 2.8. The Temperature in the experiment on Mus musculus [6] was -1.2 °C. For the same molecule, binding in the experiment filed under Mus musculus [3] was characterised by a dissociation constant (Kd) of 2.97 nM. Also, the Ki on Cannabinoid receptor 1 turned out to be 364 nM. The molecule also showed an EC50 in the experiment listed under Mus musculus [4] of 16.5 nM.

The record behind these values is ChEMBL document CHEMBL1130181, “Importance of the C-1 substituent in classical cannabinoids to CB2 receptor selectivity: synthesis and characterization of a series of O,2-propano-delta 8-tetrahydrocannabinol analogs” (J Med Chem, 1997).
